The test system of series [1] is Bacillus subtilis. The series is described as follows: Antibiotic activity against Bacillus subtilis NBRC 3513 by microplate dilution assay. The series is classed as functional. The gist of the method: (§1)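 Minimum inhibitory concentration determined by microplate dilution, inoculum 10⁶ organisms per ml. Strains tested: Bacillus subtilis NBRC 3513, Bacillus megaterium ATCC 19213, Staphylococcus epidermidis NBRC 12933, Staphylococcus aureus NBRC 12732, Pseudomonas aeruginosa NBRC 3080, Escherichia coli NBRC 12734. MIC reported in µg/mL.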

Series [2] relates to Priestia megaterium. The series is described as follows: Antibiotic activity against Bacillus megaterium ATCC 19213 by microplate dilution assay. The series is classed as functional. The gist of the method: as §1
Series [3] has as its system Staphylococcus epidermidis. The series is described as follows: Antibiotic activity against Staphylococcus epidermidis NBRC 12933 by microplate dilution assay. In kind it is functional. The procedure, abridged:
as §1

The test system of series [4] is Staphylococcus aureus. The series is described as follows: Antibiotic activity against Staphylococcus aureus NBRC 12732 by microplate dilution assay. In kind it is functional. The procedure, abridged:
as §1

Series [5] deals with Pseudomonas aeruginosa. The experiment in a line: Antibiotic activity against Pseudomonas aeruginosa NBRC 3080 by microplate dilution assay. In kind it is functional. The procedure, abridged:
as §1

Series [6] deals with Escherichia coli. The experiment in a line: Antibiotic activity against Escherichia coli NBRC 12734 by microplate dilution assay. The series is classed as functional. The gist of the method: as §1
Series [7] in a line: Cytotoxicity against human red blood cells assessed as hemolysis after 30 mins. The series is classed as cell-based. Particulars: erythrocyte, 0.5 h.

≈ marks a conversion by molar mass, not a printed value. Non-standard residues stand in square brackets, D forms with d. Residues, ends and D or L forms follow the SMILES beside them. Orn = NCCC[C@H](N)C(=O)O

What is called MIC is the least concentration at which growth counts as inhibited. Consider `CC(C)C[C@@H]1NC(=O)[C@H](CCCN)NC(=O)[C@H](C(C)C)NC(=O)CNC(=O)[C@@H]2CCCN2C(=O)[C@@H](Cc2ccccc2)NC(=O)[C@H](CC(C)C)NC(=O)[C@H](CCCN)NC(=O)[C@H](C(C)C)NC(=O)CNC(=O)[C@@H]2CCCN2C(=O)[C@@H](Cc2ccccc2)NC1=O`, for which the MIC in series [1] was 100 µg/mL (≈ 79.6 µM); in series [2] it was 100 µg/mL (≈ 79.6 µM); in series [3], > 100 µg/mL; in series [4] it was 100 µg/mL (≈ 79.6 µM); in series [5], > 100 µg/mL; in series [6], > 100 µg/mL. The Activity result in series [7] is “Dose-dependent effect”.

For `CC(C)C[C@@H]1NC(=O)[C@H](CCCN)NC(=O)[C@H](C(C)C)NC(=O)[C@@H](CCC(=O)O)NC(=O)[C@@H]2CCCN2C(=O)[C@@H](Cc2ccccc2)NC(=O)[C@H](CC(C)C)NC(=O)[C@H](CCCN)NC(=O)[C@H](C(C)C)NC(=O)[C@@H](CCC(=O)O)NC(=O)[C@@H]2CCCN2C(=O)[C@@H](Cc2ccccc2)NC1=O`, the MIC in series [1], in series [2], in series [3], in series [4], in series [5] and in series [6] was > 100 µg/mL each time. For the same compound, in series [7], the Activity result was “Dose-dependent effect”.

For the compound `CC(C)C[C@@H]1NC(=O)[C@H](CCCN)NC(=O)[C@H](C(C)C)NC(=O)[C@@H](CO)NC(=O)[C@@H]2CCCN2C(=O)[C@@H](Cc2ccccc2)NC(=O)[C@H](CC(C)C)NC(=O)[C@H](CCCN)NC(=O)[C@H](C(C)C)NC(=O)[C@@H](CO)NC(=O)[C@@H]2CCCN2C(=O)[C@@H](Cc2ccccc2)NC1=O`, the MIC in series [1] is > 100 µg/mL; in series [2] it was > 100 µg/mL; in series [3], > 100 µg/mL; in series [4], 100 µg/mL (≈ 76 µM); in series [5], > 100 µg/mL; in series [6] it was > 100 µg/mL. In series [7], the Activity entry is “Dose-dependent effect”.

Consider `CC(C)C[C@@H]1NC(=O)[C@H](CCCN)NC(=O)[C@H](C(C)C)NC(=O)[C@@H](C)NC(=O)[C@@H]2CCCN2C(=O)[C@@H](Cc2ccccc2)NC(=O)[C@H](CC(C)C)NC(=O)[C@H](CCCN)NC(=O)[C@H](C(C)C)NC(=O)[C@@H](C)NC(=O)[C@@H]2CCCN2C(=O)[C@@H](Cc2ccccc2)NC1=O` (cyclo(L[dF]P[dA]V[Orn]L[dF]P[dA]V[Orn])), for which the minimum inhibitory concentration (MIC) in series [1] was 12.5 µg/mL (≈ 9.74 µM); in series [2], 12.5 µg/mL (≈ 9.74 µM); in series [3], 25 µg/mL (≈ 19.5 µM); in series [4] it was 12.5 µg/mL (≈ 9.74 µM); in series [5], > 100 µg/mL; in series [6], > 100 µg/mL. Further, the Activity result in series [7] is on record as “Dose-dependent effect”.

Turning to `CC(C)C[C@@H]1NC(=O)[C@H](CCCN)NC(=O)[C@H](C(C)C)NC(=O)[C@@H]2CCCN2C(=O)[C@@H](Cc2ccccc2)NC(=O)[C@H](CC(C)C)NC(=O)[C@H](CCCN)NC(=O)[C@H](C(C)C)NC(=O)[C@@H]2CCCN2C(=O)[C@@H](Cc2ccccc2)NC1=O` [GRAMICIDIN S] (cyclo(L[dF]PV[Orn]L[dF]PV[Orn])), the MIC in series [1] was 3.13 µg/mL (≈ 2.74 µM); in series [2], 3.13 µg/mL (≈ 2.74 µM); in series [3] it was 3.13 µg/mL (≈ 2.74 µM); in series [4], 3.13 µg/mL (≈ 2.74 µM); in series [5], 25 µg/mL (≈ 21.9 µM); in series [6], 25 µg/mL (≈ 21.9 µM). In series [7], the Activity result is recorded as “Dose-dependent effect”.

As for `CC(C)C[C@@H]1NC(=O)[C@H](CCCN)NC(=O)[C@H](C(C)C)NC(=O)[C@@H](Cc2ccc(O)cc2)NC(=O)[C@@H]2CCCN2C(=O)[C@@H](Cc2ccccc2)NC(=O)[C@H](CC(C)C)NC(=O)[C@H](CCCN)NC(=O)[C@H](C(C)C)NC(=O)[C@@H](Cc2ccc(O)cc2)NC(=O)[C@@H]2CCCN2C(=O)[C@@H](Cc2ccccc2)NC1=O` [GRATISIN], the MIC in series [1] was 6.25 µg/mL (≈ 4.26 µM); in series [2], 6.25 µg/mL (≈ 4.26 µM); in series [3] it was 12.5 µg/mL (≈ 8.52 µM); in series [4], 6.25 µg/mL (≈ 4.26 µM); in series [5], 100 µg/mL (≈ 68.1 µM); in series [6] it was 100 µg/mL (≈ 68.1 µM). Also, in series [7], the Activity result is on record as “Dose-dependent effect”.

Values taken from ChEMBL document CHEMBL1153598, “Syntheses of low-hemolytic antimicrobial gratisin peptides” (Bioorg Med Chem Lett, 2009).
